Data as given in ChEMBL document CHEMBL4270548, “Discovery of a potent glucokinase activator with a favorable liver and pancreas distribution pattern for the treatment of type 2 diabetes mellitus” (Eur J Med Chem, 2018).
≈ marks a conversion by molar mass, not a printed value.

Experiments:
[1] = molecular target: T1, Hexokinase-4 (Homo sapiens) (UniProt P35557); assay: Activation of human glucokinase assessed as conversion of D-glucose to D-glucose-6-phosphate at 10 uM preincubated for 10 mins […] measured for 5 mins at 30 secs time interval by G6PDH/NADP coupled assay relative to RO0281675
T1 sequence (whole entry): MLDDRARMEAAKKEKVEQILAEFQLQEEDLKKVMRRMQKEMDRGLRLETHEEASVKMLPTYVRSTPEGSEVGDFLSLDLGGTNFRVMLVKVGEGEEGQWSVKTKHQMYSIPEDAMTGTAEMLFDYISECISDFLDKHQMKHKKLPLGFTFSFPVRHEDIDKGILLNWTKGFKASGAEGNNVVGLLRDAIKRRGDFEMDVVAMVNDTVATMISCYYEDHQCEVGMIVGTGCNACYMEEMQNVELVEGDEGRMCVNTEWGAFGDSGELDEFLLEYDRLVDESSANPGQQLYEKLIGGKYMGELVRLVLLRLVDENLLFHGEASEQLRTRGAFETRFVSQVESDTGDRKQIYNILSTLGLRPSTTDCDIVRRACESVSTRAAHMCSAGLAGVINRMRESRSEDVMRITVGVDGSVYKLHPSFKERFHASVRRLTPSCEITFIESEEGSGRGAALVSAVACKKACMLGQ
Summary of the method: (§1)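 Human GK in 25 mM HEPES pH 7.1, 25 mM KCl, 2 mM MgCl2, 1 mM NADP, 1 mM DTT, 2 U/mL G6PDH and 5 mM D-glucose. Compound at 10 µM preincubated 10 min at room temperature. Started with 20 mM ATP (added stock). A340 read every 30 s for 5 min, slope from the first 3 min. Fold over DMSO, or relative scale (DMSO 0, 10 µM reference activator 1). Mean ± SEM, n = 3.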

[2] = Aqueous solubility of the compound in phosphate buffered saline at pH 7.4 at 8 to 2000 uM by nephelometric method; assay type: physicochemical
Summary of the method: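 Compound serial dilutions (8 µM–2 mM, before addition to buffer) transferred into PBS pH 7.4 (5 µL into 95 µL). Solubility read by nephelometry. Only wells with blank below mean blank + 2SD were used.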

[3] = molecular target: T1, Hexokinase-4 (Homo sapiens); assay: Activation of human glucokinase assessed as conversion of D-glucose to D-glucose-6-phosphate at 10 uM preincubated for 10 mins followed by 5 mM glucose addition measured for 5 mins at 30 secs time interval by G6PDH/NADP coupled assay relative to control; summary of the method: as §1
hERG (KCNH2) = hERG (KCNH2) (Homo sapiens, UniProt Q12809); assay: Inhibition of [3H]-dofetilide binding to human ERG expressed in HEK293 cell membranes at 30 uM after 1 hr by scintillation proximity assay relative to control; conditions: HEK293 cell membranes that express hERG, probe [3H]-dofetilide
Sequence of hERG (KCNH2) (Q12809 whole entry): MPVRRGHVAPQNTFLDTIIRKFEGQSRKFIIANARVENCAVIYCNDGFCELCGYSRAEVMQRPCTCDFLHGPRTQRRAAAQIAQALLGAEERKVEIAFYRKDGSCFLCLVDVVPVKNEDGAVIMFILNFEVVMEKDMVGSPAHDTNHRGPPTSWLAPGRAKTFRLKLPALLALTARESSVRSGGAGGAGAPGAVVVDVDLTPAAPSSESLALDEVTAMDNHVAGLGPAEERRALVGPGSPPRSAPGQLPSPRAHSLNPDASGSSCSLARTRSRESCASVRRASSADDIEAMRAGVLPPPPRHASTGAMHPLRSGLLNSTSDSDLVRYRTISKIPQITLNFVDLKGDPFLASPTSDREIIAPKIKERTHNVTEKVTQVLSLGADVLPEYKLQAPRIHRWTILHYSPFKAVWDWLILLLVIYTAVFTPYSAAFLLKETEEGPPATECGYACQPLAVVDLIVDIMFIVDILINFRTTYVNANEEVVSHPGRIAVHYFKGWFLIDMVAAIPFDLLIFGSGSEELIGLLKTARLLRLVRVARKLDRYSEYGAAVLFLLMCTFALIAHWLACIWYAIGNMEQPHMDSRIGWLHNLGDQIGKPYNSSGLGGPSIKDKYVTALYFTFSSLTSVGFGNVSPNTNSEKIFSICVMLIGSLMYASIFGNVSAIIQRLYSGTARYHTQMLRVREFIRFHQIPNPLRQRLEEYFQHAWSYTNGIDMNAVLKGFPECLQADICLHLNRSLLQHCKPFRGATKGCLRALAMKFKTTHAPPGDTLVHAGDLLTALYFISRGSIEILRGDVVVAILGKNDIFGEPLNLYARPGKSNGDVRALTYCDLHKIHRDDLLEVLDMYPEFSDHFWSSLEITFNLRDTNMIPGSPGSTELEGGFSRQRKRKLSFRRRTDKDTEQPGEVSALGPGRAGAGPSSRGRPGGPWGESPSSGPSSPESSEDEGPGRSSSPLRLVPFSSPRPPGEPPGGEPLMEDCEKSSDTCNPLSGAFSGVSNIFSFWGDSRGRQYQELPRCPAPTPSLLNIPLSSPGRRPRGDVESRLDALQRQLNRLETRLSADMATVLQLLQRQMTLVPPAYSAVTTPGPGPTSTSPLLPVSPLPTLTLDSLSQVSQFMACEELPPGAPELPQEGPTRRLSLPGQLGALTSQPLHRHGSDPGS
Summary of the method: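 hERG-HEK293 membranes with 10 nM final [3H]-dofetilide and poly-L-lysine SPA beads in 50 mM Tris-Cl, 1.0 mM MgCl2, 10 mM KCl, pH 7.4. Shaken 1 h, beads settled 3 h, then scintillation counting. Normalized to DMSO (0%) and E-4031 (100% inhibition). Single-point at 30 µM, mean ± SEM, n = 3.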

Row | SMILES | fold change (FC) [1] | solubility kinetic [2] | fold change (FC) [3] | inhibition at 1 h, 30 µM (hERG (KCNH2))
1 | Cc1sc(C2CCCN2C(=O)CN(C)C)cc1C(=O)Nc1ncc(Cl)s1 (stereo unspecified) | 0.598 | 3.91 µM (≈ 1.61 µg/mL) | 6.81 | –
2 | Cc1sc(N2CCCCC2=O)cc1C(=O)Nc1nc2c(s1)CCC2 | 0.235 | 0.98 µM (≈ 0.354 µg/mL) | 2.96 | –
3 | Cc1sc(-c2ccccc2C(=O)NCCO)cc1C(=O)Nc1nc2c(s1)CCC2 | 0.373 | 0.98 µM (≈ 0.419 µg/mL) | 3.89 | –
4 | Cc1sc(C2CCCN2C(=O)CN(C)S(C)(=O)=O)cc1C(=O)Nc1ncc(Cl)s1 (stereo unspecified) | 0.168 | – | 3.24 | –
5 | CC(=O)NCC(=O)N1CCCC1c1cc(C(=O)Nc2ncc(Cl)s2)c(C)s1 (stereo unspecified) | 0.395 | – | 5.32 | 3%
6 | Cc1sc(-c2ccccc2C(=O)NCCc2nnn[nH]2)cc1C(=O)Nc1nc2c(s1)CCC2 | -0.019 | 31.3 µM (≈ 15 µg/mL) | 0.84 | –
7 | Cc1sc(C2CCCN2C(=O)CN)cc1C(=O)Nc1nccs1 (stereo unspecified) | 0.293 | 7.81 µM (≈ 2.74 µg/mL) | 3.67 | –
8 | Cc1sc(N2CCCC2=O)cc1C(=O)Nc1nc2c(s1)CCC2 | 0.168 | 3.91 µM (≈ 1.36 µg/mL) | 2.41 | –
9 | Cc1sc(C2CCCN2C(=O)CN(C)C)cc1C(=O)Nc1nccs1 (stereo unspecified) | 0.38 | 7.81 µM (≈ 2.96 µg/mL) | 4.7 | –
10 | Cc1sc(C2CCCN2C(=O)CN(C)CCCC(=O)O)cc1C(=O)Nc1ncc(F)s1 (stereo unspecified) | 0.61 | – | 6.86 | 78%
11 | Cc1sc([C@@H]2CCCN2C(=O)CN(C)CCC(=O)O)cc1C(=O)Nc1ncc(F)s1 | 0.686 | – | 7.26 | 49%
12 | CC(=O)N(C)CC(=O)N1CCCC1c1cc(C(=O)Nc2ncc(Cl)s2)c(C)s1 (stereo unspecified) | 0.118 | – | 2.57 | –
13 | Cc1sc(C2CCCN2C(=O)CNS(C)(=O)=O)cc1C(=O)Nc1ncc(Cl)s1 (stereo unspecified) | 0.46 | – | 6.21 | 16%
14 | Cc1sc(C2CCCN2C(=O)CCN)cc1C(=O)Nc1nccs1 (stereo unspecified) | 0.175 | 15.6 µM (≈ 5.69 µg/mL) | 2.86 | –
15 | Cc1sc(-c2ccccc2C(=O)NCCC(N)=O)cc1C(=O)Nc1nc2c(s1)CCC2 | 0.187 | 3.91 µM (≈ 1.78 µg/mL) | 2.56 | –
16 | Cc1sc(C2CCCN2C(=O)CN(C)CC(=O)O)cc1C(=O)Nc1ncc(F)s1 (stereo unspecified) | 0.71 | – | 6.92 | -6%
17 | CCN(CC(=O)O)CC(=O)N1CCC[C@H]1c1cc(C(=O)Nc2ncc(F)s2)c(C)s1 | – | – | – | -1%
18 | Cc1sc(C2CCCN2C(=O)CN(C)CCCCC(=O)O)cc1C(=O)Nc1ncc(F)s1 (stereo unspecified) | 0.619 | – | 6.95 | 77%
19 | Cc1sc([C@H]2CCCN2C(=O)CN(C)C)cc1C(=O)Nc1ncc(Cl)s1.Cl | 0.381 | 1.95 µM | 4.99 | –
20 | Cc1sc([C@@H]2CCCN2C(=O)[C@H](C)N(C)CC(=O)O)cc1C(=O)Nc1ncc(F)s1 | 0.832 | – | 8.8 | 4%
21 | CC(=O)N1CCCCC1c1cc(C(=O)Nc2nc3c(s2)CCC3)c(C)s1 (stereo unspecified) | 0.017 | 0.98 µM (≈ 0.382 µg/mL) | 1.13 | –
22 | Cc1sc(C2CCCN2C(=O)CCN)cc1C(=O)Nc1nc2c(s1)CCC2 (stereo unspecified) | 0.274 | 0.98 µM (≈ 0.396 µg/mL) | 3.46 | –
23 | Cc1sc(-c2ccccc2C(=O)NCCN(C)C)cc1C(=O)Nc1nc2c(s1)CCC2 | 0.428 | 1.95 µM (≈ 0.887 µg/mL) | 4.31 | –
24 | Cc1sc(C2CCCN2C(=O)CNCC(=O)O)cc1C(=O)Nc1ncc(Cl)s1 (stereo unspecified) | 0.438 | – | 4.75 | 28%
25 | CC(=O)N1CCCC1c1cc(C(=O)Nc2nc3c(s2)CCC3)c(C)s1 (stereo unspecified) | 0.187 | 7.81 µM (≈ 2.93 µg/mL) | 2.53 | –
